From ChEMBL document CHEMBL1137361, “WB4101-related compounds: new, subtype-selective alpha1-adrenoreceptor antagonists (or inverse agonists?)” (J Med Chem, 2006)

Assays:
[1] = target: T1, Alpha-1A adrenergic receptor (Homo sapiens, UniProt P35348); assay: Displacement of [3H]prazosin from cloned human adrenergic alpha 1A receptor expressed in CHO cells; format: cell-based
T1 sequence (P35348 whole entry): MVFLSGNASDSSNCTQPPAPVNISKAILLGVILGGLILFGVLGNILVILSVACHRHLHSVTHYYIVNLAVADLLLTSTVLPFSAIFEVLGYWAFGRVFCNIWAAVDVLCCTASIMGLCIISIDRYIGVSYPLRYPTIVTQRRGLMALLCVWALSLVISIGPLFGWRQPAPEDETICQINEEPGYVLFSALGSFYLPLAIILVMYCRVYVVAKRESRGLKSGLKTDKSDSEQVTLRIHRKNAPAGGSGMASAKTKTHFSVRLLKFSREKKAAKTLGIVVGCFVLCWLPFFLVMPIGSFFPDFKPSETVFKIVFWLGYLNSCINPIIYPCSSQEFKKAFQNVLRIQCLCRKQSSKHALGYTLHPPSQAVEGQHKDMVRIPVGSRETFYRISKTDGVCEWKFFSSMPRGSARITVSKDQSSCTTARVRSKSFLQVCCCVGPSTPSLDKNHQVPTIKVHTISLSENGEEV
How it was run: (§1)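 Radioligand binding with [3H]prazosin as the label. Membranes came from CHO cells expressing the cloned human receptor. Affinity is expressed as pKi.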

[2] = target: T2, Alpha-1B adrenergic receptor (Homo sapiens, UniProt P35368); assay: Displacement of [3H]prazosin from cloned human adrenergic alpha 1B receptor expressed in CHO cells; format: cell-based; how it was run: as §1
T2 sequence (P35368 whole entry): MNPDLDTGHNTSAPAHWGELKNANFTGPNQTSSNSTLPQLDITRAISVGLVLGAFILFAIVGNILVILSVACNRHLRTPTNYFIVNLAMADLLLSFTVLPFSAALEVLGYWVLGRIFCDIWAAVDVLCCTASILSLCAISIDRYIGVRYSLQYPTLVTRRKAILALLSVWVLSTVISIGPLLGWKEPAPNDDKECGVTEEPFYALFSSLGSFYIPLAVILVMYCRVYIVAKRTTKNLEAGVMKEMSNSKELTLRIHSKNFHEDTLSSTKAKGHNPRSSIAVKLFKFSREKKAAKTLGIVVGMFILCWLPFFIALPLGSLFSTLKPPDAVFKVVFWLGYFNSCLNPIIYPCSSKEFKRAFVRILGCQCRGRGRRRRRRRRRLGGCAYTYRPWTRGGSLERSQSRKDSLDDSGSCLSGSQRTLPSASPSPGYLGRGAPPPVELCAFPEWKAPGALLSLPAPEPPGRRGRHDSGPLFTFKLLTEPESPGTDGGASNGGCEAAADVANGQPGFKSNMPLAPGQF

[3] = target: T3, Alpha-1D adrenergic receptor (Homo sapiens, UniProt P25100); assay: Displacement of [3H]prazosin from cloned human adrenergic alpha 1D receptor expressed in CHO cells; format: cell-based; how it was run: as §1
T3 sequence (P25100 whole entry): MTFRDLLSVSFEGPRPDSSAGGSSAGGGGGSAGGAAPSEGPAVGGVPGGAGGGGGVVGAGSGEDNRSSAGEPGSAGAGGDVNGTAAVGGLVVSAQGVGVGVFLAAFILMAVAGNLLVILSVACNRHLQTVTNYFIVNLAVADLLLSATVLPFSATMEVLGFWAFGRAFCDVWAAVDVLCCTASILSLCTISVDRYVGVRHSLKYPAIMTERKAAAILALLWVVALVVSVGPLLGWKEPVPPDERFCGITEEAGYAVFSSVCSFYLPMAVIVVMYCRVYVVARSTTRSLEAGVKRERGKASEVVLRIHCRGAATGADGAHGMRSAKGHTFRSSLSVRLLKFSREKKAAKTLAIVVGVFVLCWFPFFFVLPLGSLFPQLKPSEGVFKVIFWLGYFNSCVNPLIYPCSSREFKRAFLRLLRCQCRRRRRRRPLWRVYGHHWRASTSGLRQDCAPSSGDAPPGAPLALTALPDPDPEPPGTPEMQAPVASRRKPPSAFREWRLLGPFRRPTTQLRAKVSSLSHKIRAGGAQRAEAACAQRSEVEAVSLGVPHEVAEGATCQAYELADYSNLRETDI

[4] = Selectivity for 5HT1A receptor in rat hippocampus over human adrenergic alpha 1A receptor; format: tissue-based
[5] = target: T4, Alpha-1D adrenergic receptor (Rattus norvegicus, UniProt P23944); assay: Activity at adrenergic alpha 1D receptor assessed as antagonism on noradrenaline-induced contraction of Sprague-Dawley rat thoracic aorta; format: functional, tissue-based; conditions: read-out: pA2 (converted)
T4 sequence (P23944 whole entry): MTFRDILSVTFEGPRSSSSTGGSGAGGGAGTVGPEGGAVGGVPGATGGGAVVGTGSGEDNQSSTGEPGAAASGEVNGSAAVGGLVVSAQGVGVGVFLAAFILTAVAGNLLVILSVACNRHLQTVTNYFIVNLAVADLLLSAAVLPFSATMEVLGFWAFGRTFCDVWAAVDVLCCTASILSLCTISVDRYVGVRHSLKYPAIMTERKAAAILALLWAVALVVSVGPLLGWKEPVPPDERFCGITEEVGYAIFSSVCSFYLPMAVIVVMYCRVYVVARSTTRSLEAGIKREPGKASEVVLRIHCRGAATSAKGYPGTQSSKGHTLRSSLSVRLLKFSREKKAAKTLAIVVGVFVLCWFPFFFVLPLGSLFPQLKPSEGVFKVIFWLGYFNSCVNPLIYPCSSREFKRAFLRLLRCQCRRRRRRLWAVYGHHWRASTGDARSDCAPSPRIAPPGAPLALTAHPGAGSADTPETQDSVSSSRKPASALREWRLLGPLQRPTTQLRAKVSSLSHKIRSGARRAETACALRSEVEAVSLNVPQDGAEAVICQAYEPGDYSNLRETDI
How it was run: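 Rat thoracic aorta contracted with (-)-noradrenaline. Blocking activity was measured as antagonism of the contraction.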

[6] = target: Alpha adrenergic receptor 1A and 1B (Rattus norvegicus) (UniProt P15823+P43140); assay: Selectivity for Sprague-Dawley rat adrenergic alpha 1B receptor over adrenergic alpha 1A receptor; format: functional
[7] = target: Alpha adrenergic receptor (1a and 1d) (Homo sapiens) (UniProt P35348+P25100); assay: Selectivity for human adrenergic alpha 1A receptor over human adrenergic alpha 1D receptor

Chain of Alpha adrenergic receptor 1A and 1B (Rattus norvegicus) (P15823 whole entry, looked up): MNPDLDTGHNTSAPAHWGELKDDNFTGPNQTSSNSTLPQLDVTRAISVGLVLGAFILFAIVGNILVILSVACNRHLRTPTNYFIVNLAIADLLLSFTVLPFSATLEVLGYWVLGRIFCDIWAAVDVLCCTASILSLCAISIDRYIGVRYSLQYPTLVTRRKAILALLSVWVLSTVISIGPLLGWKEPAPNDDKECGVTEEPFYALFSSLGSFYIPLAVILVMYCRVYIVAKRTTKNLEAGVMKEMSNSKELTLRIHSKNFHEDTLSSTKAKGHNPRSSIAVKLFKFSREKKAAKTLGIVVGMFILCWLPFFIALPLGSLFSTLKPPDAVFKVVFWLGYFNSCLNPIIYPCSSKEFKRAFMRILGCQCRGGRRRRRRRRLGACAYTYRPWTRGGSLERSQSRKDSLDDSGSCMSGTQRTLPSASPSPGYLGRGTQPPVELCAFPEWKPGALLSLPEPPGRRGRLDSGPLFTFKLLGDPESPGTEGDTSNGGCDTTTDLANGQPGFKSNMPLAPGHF
Chain of Alpha adrenergic receptor 1A and 1B (Rattus norvegicus) (P43140 whole entry, looked up): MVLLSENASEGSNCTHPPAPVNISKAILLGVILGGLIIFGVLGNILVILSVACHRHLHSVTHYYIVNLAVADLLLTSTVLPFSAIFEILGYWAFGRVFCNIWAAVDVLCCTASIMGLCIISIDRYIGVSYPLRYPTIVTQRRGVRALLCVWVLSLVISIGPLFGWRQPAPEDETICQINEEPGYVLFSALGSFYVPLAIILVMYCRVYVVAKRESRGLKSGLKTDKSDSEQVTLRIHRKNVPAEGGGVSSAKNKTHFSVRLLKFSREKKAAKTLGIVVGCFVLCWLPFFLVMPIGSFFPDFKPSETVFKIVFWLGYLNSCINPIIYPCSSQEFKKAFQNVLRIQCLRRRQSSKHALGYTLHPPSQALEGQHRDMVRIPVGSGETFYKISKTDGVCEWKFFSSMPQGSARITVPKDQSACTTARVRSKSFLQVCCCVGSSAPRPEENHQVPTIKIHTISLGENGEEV

Ki [1] [nM]	Ki [2] [nM]	Ki [3] [nM]	Selectivity ratio [4]	Kb [5] [nM]	Selectivity ratio [6]	Selectivity ratio [7]	Structure (SMILES)
1.2	17.8	3.39	5.8	1.02	1.2	2.8	COc1cccc(-c2ccccc2)c1OCCNC[C@H]1COc2ccccc2O1
87.1	186	214	0.9	107	0.17	2.5	COc1cc(-c2ccccc2)ccc1OCCNC[C@H]1COc2ccccc2O1
1.58	15.8	6.61	7.1	0.0209	0.2	4.2	COc1ccc2ccccc2c1OCCNC[C@H]1COc2ccccc2O1
33.9	891	417	10.2	182	0.7	12.3	COc1cccc(OC)c1OCCNC[C@H]1COc2cc3ccccc3cc2O1
5.62	11	15.1	9.3	61.7	< 0.01	2.7	COc1ccc(-c2ccccc2)cc1OCCNC[C@H]1COc2ccccc2O1
25.1	575	339	14.5	4370	< 0.3	13.5	COc1cccc(OC)c1OCCNC[C@H]1COc2cc3c(cc2O1)CCCC3
66.1	372	148	25.7	2570	> 955	2.2	COc1ccc2ccccc2c1OCCNC[C@H]1COc2cc3c(cc2O1)CCCC3
4.57	85.1	22.4	14.8	10	0.25	4.9	COc1ccc2ccccc2c1OCCNC[C@@H]1COc2ccccc2O1
2.82	19.1	14.5	3	4.07	0.05	5.1	COc1ccc2c(c1OCCNC[C@H]1COc3ccccc3O1)CCCC2
